RanGTP-Imp inh: disruptors of Ran-importin-beta complex formation – biochemical, FRET, CFP-Ran, YFP-importin-beta, homogeneous, primary screen. cell-free CFP-Ran/YFP-importin-beta FRET ratio. inhibition, % (concentration not given with the values). 300,000 tested, 1.1% active. AID 2216;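 active = more than half of the replicate wells show a fall in the fluorescence ratio signal beyond about 16%, limit read from the data, passing the limit was not always enough; inconclusive = exactly half of the replicate wells pass the set limit; inactive = fewer than half of replicates pass the limit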
Runt-CBFb FRET: inhibitors of human RUNX1 Runt domain binding to CBFb; Q01196+Q13951; Cerulean-Runt/Venus-CBFb FRET ratio 530/480, 1 h; inhibition, % at 20 µM; 220,000 tested, 0.46% active; AID 1496;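 active = inhibition over about 50% at 20 µM in the single-dose screen, limit read from the data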
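System: Cerulean-labeled Runt domain protein | Quantity: 100 nM of each labeled protein | Schedule: 1 h compound exposure, room temperature | Detection: Fluorescence energy transfer, 422 nm excitation, 530/480 nm emission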
Calpain2 inh: calpain II (pig) inhibition | purified calpain II, fluorogenic peptide substrate, 30 min | inhibition, % at 16 µM | 220,000 tested, 0.37% active;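 active = inhibition above about 50%, limit read from the data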
FAS TE block: blocks the thioesterase domain of human fatty acid synthase; P49327; recombinant FAS-TE, OMFH fluorogenic substrate, fluorescence endpoint; inhibition, % at 15 µM; 360,000 tested, 0.67% active;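 active = compounds whose normalised, plate-corrected inhibition of enzyme fluorescence in the single-dose primary screen is 50% or more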
Target sequence (P49327 whole entry, looked up, the tested form may be a part): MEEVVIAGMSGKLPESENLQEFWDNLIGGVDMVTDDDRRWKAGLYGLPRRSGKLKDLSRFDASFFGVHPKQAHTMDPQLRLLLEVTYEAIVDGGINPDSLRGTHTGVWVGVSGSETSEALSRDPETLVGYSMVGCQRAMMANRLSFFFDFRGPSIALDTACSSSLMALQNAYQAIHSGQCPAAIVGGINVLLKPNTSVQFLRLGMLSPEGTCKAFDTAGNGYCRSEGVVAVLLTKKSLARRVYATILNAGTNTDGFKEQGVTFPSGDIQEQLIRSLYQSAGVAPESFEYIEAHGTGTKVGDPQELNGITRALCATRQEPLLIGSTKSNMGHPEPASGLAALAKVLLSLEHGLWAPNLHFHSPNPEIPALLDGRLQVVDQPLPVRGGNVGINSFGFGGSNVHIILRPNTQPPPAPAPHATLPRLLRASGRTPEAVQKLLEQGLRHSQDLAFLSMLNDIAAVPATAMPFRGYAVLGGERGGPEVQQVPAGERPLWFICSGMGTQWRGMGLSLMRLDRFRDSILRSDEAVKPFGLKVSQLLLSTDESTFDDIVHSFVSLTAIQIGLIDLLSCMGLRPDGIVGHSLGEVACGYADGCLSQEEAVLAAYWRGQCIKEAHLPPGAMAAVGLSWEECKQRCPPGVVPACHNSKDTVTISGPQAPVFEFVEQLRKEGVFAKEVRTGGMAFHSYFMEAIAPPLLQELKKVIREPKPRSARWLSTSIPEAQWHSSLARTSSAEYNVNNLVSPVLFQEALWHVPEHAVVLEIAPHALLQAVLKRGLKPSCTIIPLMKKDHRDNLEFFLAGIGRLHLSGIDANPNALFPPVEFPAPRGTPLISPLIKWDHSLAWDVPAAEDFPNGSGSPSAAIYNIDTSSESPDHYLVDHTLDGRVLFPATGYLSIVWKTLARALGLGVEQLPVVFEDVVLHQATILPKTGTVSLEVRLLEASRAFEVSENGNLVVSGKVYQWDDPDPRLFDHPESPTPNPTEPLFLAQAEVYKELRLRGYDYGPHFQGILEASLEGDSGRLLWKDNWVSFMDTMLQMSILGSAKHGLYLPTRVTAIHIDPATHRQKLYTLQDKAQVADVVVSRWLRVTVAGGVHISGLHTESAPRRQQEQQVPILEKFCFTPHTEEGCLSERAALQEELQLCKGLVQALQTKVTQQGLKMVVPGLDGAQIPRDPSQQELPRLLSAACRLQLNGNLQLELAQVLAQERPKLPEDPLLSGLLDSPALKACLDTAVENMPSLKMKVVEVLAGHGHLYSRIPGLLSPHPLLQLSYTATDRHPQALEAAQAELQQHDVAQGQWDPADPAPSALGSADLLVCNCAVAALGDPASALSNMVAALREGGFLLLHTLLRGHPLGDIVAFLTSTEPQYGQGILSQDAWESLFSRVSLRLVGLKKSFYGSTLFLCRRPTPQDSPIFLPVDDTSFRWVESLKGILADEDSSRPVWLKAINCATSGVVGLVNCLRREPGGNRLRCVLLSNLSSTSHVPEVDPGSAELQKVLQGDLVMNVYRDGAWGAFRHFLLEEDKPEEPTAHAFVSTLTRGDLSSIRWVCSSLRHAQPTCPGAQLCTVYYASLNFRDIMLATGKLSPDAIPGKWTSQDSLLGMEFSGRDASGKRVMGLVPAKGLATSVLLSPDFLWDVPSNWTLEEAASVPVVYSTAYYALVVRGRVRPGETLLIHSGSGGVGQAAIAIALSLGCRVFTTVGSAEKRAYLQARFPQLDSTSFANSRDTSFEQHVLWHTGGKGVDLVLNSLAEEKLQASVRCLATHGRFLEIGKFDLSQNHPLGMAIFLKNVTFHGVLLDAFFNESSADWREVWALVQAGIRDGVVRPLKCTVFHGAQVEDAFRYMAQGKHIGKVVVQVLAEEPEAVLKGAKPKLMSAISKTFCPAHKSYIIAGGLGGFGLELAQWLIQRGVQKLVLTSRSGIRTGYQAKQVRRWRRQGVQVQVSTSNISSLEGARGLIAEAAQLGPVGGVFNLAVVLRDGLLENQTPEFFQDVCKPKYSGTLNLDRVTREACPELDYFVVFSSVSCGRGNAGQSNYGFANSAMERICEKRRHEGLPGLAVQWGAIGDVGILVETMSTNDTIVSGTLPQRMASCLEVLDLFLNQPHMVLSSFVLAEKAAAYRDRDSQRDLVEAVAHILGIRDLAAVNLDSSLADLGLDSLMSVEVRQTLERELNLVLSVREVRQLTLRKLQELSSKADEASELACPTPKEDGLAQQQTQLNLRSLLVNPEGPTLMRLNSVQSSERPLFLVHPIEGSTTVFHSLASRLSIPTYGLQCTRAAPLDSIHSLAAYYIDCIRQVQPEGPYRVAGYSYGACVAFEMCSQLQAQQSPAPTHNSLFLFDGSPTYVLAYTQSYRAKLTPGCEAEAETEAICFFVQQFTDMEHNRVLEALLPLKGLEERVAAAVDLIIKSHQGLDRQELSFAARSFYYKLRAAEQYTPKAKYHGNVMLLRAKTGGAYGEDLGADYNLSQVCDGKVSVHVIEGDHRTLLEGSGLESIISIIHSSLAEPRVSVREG
Runt-SMMHC FRET: inhibitors of human RUNX1 Runt domain binding to CBFb-SMMHC; Q01196+Q13951; Cerulean-Runt/Venus-CBFb-SMMHC FRET ratio 530/480, 1 h; inhibition, % at 20 µM; 220,000 tested, 0.74% active;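 active = mean inhibition across duplicate retests at 20 µM reaching about 50%, limit read from the data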;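 also: inhibitors lower the FRET ratio by blocking Runt binding to CBFb-SMMHC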
Runt-CBFb TRFRET: disrupts human RUNX1 Runt domain binding to CBFb | 480 tested, 20% active | inhibition, % at 20 µM | shares compounds with Runt-CBFb FRET | AID 1502 | TR-FRET RUNX1 Runt domain-CBFb binding; in the data active = inhibition above about 40%
Large screens that a line does not name were inactive (follow-up assays come after a bar, where shown). A selection: hits, their analogues and other compounds. The true share with any hit is near 2.1%.

CCN(CC)CCNC(=O)c1cccc(NC(=O)C(=O)c2ccccc2NC(C)=O)c1	none
O=C1CC(c2ccco2)CC(O)=C1C=NCCO (stereo unspecified)	Runt-CBFb FRET 81 | Runt-CBFb TRFRET inactive
S=C1CSc2ccccc2N1	Runt-CBFb FRET 53 | Runt-CBFb TRFRET inactive
Cc1nnc2c(N(C)S(=O)(=O)c3ccccc3)nc3ccccc3n12	none (no result: Runt-CBFb FRET, Calpain2 inh, Runt-SMMHC FRET)
O=C(NC1CCCc2ccccc21)C1CCC(CNS(=O)(=O)c2cccc3nsnc23)CC1 (stereo unspecified)	RanGTP-Imp inh inconclusive, Runt-CBFb FRET 83 | Runt-CBFb TRFRET inactive
Cc1cc(N2C(=O)C=CC2=O)c([N+](=O)[O-])cc1C	Runt-CBFb FRET 53 (no result: RanGTP-Imp inh) | Runt-CBFb TRFRET inactive
CC(C)(C)C(=O)CSc1ncccn1	Runt-CBFb FRET 58 | Runt-CBFb TRFRET 70
CC(=O)N1CC[n+]2c(-c3ccc(Cl)cc3)csc21	Runt-CBFb FRET 60, Runt-SMMHC FRET 58 | Runt-CBFb TRFRET inactive
CCCCc1cc(=O)oc2c(CN(C)C)c(O)c(Cl)cc12	Runt-CBFb FRET 75, Runt-SMMHC FRET 156 (no result: RanGTP-Imp inh) | Runt-CBFb TRFRET inactive
CCCCn1c(=O)cc(N2CCOCC2)[nH]c1=O	none
O=C(CSc1ncnc2ccccc12)c1cccs1	Runt-CBFb FRET 54, Runt-SMMHC FRET 90 | Runt-CBFb TRFRET inactive
CC1(C)C2CCC1(CS(=O)(=O)N1CCN(c3ccc(F)cc3)CC1)C(=O)C2 (stereo unspecified)	none (no result: Runt-CBFb FRET, Calpain2 inh, Runt-SMMHC FRET)
O=C1CC(c2ccco2)CC(O)=C1C=NCC1NCCc2ccccc21 (stereo unspecified)	none
CCn1cc(C(=O)NCc2ccco2)c(=O)c2cc(S(=O)(=O)N3CCc4ccccc4C3)ccc21	RanGTP-Imp inh inconclusive
CCN(CC)c1ccc(/C=N/NC(=O)c2ccco2)c(O)c1	RanGTP-Imp inh 63, Runt-CBFb FRET 75, Runt-SMMHC FRET 82 | Runt-CBFb TRFRET inactive
Cc1ncoc1C(=O)Nc1ncc([N+](=O)[O-])s1	Runt-CBFb FRET 64 | Runt-CBFb TRFRET inactive
N#Cc1c2c(c(NCc3cccnc3)n3c1nc1ccccc13)CCC2	RanGTP-Imp inh inconclusive (no result: Runt-SMMHC FRET)
CC(=O)Nc1cccc(NC(=O)Cc2ccc3ccccc3c2)c1	none (no result: Runt-CBFb FRET, Calpain2 inh, Runt-SMMHC FRET)
CCOC(=O)c1c(/N=C/c2cccc(C)c2O)sc2c1CCN(C)C2	none
Cc1nn(C)c(Sc2ccccc2N)c1[N+](=O)[O-]	Runt-CBFb FRET 55 | Runt-CBFb TRFRET inactive
c1ccc(-c2onc3cc4c(cc23)OCCO4)cc1	Runt-CBFb FRET 77, Runt-SMMHC FRET 104 | Runt-CBFb TRFRET inactive
Oc1oc(-c2ccccc2)nc1/C=N/c1ccccn1	none (no result: Runt-CBFb FRET, Runt-SMMHC FRET)
O=C1C2C3CCCC3=C3CCCC3C2C(=O)N1c1cccc(Cl)c1 (stereo unspecified)	none
O=C(O)c1ccccc1C(=O)Nc1n[nH]c(=S)s1	Runt-CBFb FRET 54 | Runt-CBFb TRFRET inactive
Cc1sc2nc(CN3CCN(c4ccc(O)cc4)CC3)[nH]c(=O)c2c1C	RanGTP-Imp inh inconclusive, Runt-CBFb FRET 54 | Runt-CBFb TRFRET 63
CC(C)OCCCNC(=S)Nc1ccc(S(N)(=O)=O)cc1	Runt-CBFb FRET 59 | Runt-CBFb TRFRET inactive
CC1CSc2ccccc2NC1=S (stereo unspecified)	none
CN(C(=O)c1ccccn1)c1nnc(-c2cccnc2)s1	Runt-CBFb FRET 82 (no result: RanGTP-Imp inh) | Runt-CBFb TRFRET inactive
CCc1cc(=O)oc2c(CN3CCN(C)CC3)c(O)ccc12	none (no result: Runt-CBFb FRET, Calpain2 inh, Runt-SMMHC FRET)
C/C(=N/NC(=O)C1CCCC1)c1ccc(NC(=O)C(F)(F)F)cc1	RanGTP-Imp inh inconclusive (no result: Runt-CBFb FRET, Calpain2 inh, Runt-SMMHC FRET)
O=C(COc1ccc(F)cc1)NNC(=O)Cn1ccc(C(F)(F)F)n1	none (no result: RanGTP-Imp inh, Runt-CBFb FRET, Calpain2 inh, Runt-SMMHC FRET)
O=C(CN1CCCc2ccccc21)Nc1ccc(F)cc1[N+](=O)[O-]	none
O=C(N/N=C/C=C/c1ccccc1[N+](=O)[O-])c1cc(-c2cccnc2)nc2ccccc12	none
O=C(O)c1cc(Cl)ccc1-c1ccc(/C=C/c2cc(C(F)(F)F)[nH]c(=O)n2)o1	Runt-CBFb FRET 52, Runt-SMMHC FRET 92 | Runt-CBFb TRFRET inactive
O=C(/C=C/c1cc([N+](=O)[O-])ccc1OC(F)F)Nc1cccc(OC(F)F)c1	none
CCNC(=O)CCSc1nc(C)cc(C)n1	Runt-CBFb FRET 50 | Runt-CBFb TRFRET inactive
COC(=O)[C@@]1(Cc2ccccc2)[C@H]2C(=O)N(C)C(=O)[C@H]2[C@H]2CN=C(SCc3ccc(C#N)cc3)N21	none (no result: RanGTP-Imp inh, Runt-CBFb FRET, Calpain2 inh, Runt-SMMHC FRET)
CCOC(=O)CN1C(=O)/C(=C2\SC(=S)N(NC(=O)c3cccnc3)C2=O)c2ccccc21	none (no result: Runt-CBFb FRET, Calpain2 inh, Runt-SMMHC FRET)
CCOC(=O)CC(=O)CSc1nc(CC)c(C)cc1C#N	Runt-CBFb FRET 53 | Runt-CBFb TRFRET inactive
O=C(CNC(=O)N1CC(=O)Nc2ccccc21)NCCc1cccc(F)c1	none (no result: Runt-CBFb FRET, Calpain2 inh, Runt-SMMHC FRET)
Cc1cc(C)nc(SCNC(=O)c2ccc(F)cc2)n1	Runt-CBFb FRET 53 | Runt-CBFb TRFRET inactive
CC(C)N1CCN(Cc2cccn2-c2ccccn2)CC1CCO (stereo unspecified)	none
CCCCN(C(=O)c1cc2c(s1)CCCCC2)c1c(N)n(CC(C)C)c(=O)[nH]c1=O	none (no result: RanGTP-Imp inh, Runt-CBFb FRET, Calpain2 inh, Runt-SMMHC FRET)
Cc1nn(-c2ccccc2)c(N)c1C1(O)C(=O)N(C(C)C)c2ccccc21 (stereo unspecified)	none
COc1ccccc1N1CCN(/N=C/c2cc(OC)c(O)c(OC)c2)CC1	Runt-CBFb FRET 59 | Runt-CBFb TRFRET inactive
CN1CCc2c(sc3c2C(=O)NC(c2cccs2)N3)C1 (stereo unspecified)	RanGTP-Imp inh 118, Runt-CBFb FRET 62, Runt-SMMHC FRET 78 | Runt-CBFb TRFRET inactive
COc1ccc(/C=N/NC(=O)c2nc(-c3ccccc3)n(-c3ccccc3)n2)cc1OC	Runt-CBFb FRET 76 | Runt-CBFb TRFRET inactive
Cc1cc(O)c(Oc2cc(C)cc(O)c2O)c(O)c1	Runt-CBFb FRET 70, Runt-SMMHC FRET 62 | Runt-CBFb TRFRET 54
